This note sets out measurements from BindingDB's records for doi:10.1021/np900192r (Cnrs, 2009).

The Ki is a measure of affinity in units of concentration, obtained from inhibition or displacement. A high value points to lower affinity.

Some results are limits rather than exact numbers.

Sequence of Bcl-2-like protein 1 (Q07817 whole entry): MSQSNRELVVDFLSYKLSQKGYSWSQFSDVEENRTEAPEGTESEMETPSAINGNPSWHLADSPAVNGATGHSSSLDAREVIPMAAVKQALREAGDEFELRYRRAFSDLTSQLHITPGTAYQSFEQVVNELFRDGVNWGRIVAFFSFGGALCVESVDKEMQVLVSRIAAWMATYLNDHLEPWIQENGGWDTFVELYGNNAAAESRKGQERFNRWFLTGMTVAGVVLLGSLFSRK

The target in the experiment is Bcl-2-like protein 1 (Homo sapiens, UniProt Q07817). Description: Binding affinity to Bcl-xL by fluorescein-labeled Bak-BH3 peptide competition binding assay. In outline:
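Fluorescence polarization competition on Bcl-xL against a fluorescein-tagged Bak BH3-domain peptide as the reference ligand. Ki is the dissociation constant at equilibrium with the reference ligand. Unlabeled Bak(BH3) peptide and a substituted terphenyl derivative served as positive controls. Bcl-xL values are from duplicate runs.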
For `CC(=O)O[C@@H]1[C@@H](OC(C)=O)[C@@H](O)[C@H](OC[C@]2(C)[C@@H](OC(C)=O)C[C@H](O)[C@]3(C)[C@H]4CC=C5[C@H]6C[C@](C)(C(=O)O)CC[C@]6(C)CC[C@@]5(C)[C@]4(C)CC[C@@H]23)O[C@H]1C` [23-O-[alpha-L-(3',4'-Diacetylrhamnopyranosyl]-3beta-acetylimberbic acid], the Ki is > 100 µM. To `COC(=O)[C@]1(C)CC[C@]2(C)CC[C@]3(C)C(=CC[C@@H]4[C@@]5(C)[C@@H](O)C[C@H](OC(C)=O)[C@@](C)(CO[C@@H]6O[C@@H](C)[C@H](OC(C)=O)[C@@H](O)[C@H]6O)[C@@H]5CC[C@]43C)[C@H]2C1` [23-O-[alpha-L-(4'-Acetylrhamnopyranosyl]-3beta-acetylimberbic acid 29-methyl ester] belongs > 100 µM.

As for `CC(=O)O[C@@H]1[C@@H](O)[C@@H](O)[C@H](OC[C@]2(C)[C@@H](OC(C)=O)C[C@H](O)[C@]3(C)[C@H]4CC=C5[C@H]6C[C@](C)(C(=O)O)CC[C@]6(C)CC[C@@]5(C)[C@]4(C)CC[C@@H]23)O[C@H]1C` [23-O-[alpha-L-(4'-Acetylrhamnopyranosyl]-3beta-acetylimberbic acid], the inhibition constant Ki was > 100 µM.
